{
  "source": "ChEMBL document CHEMBL4689842",
  "about": "“EUbOPEN Chemogenomics Library wave 1” (2021)",
  "tested_on": "Fibroblast",
  "assay": "Multiplex assay against human fibroblast",
  "assay_type": "toxicity, cell-based",
  "in_short": "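With compound added, live cells were imaged on a CQ1 microscope at 37°C and 5% CO2; staining with Hoechst33342, BioTracker Green Microtubule Cytoskeleton Dye, MitoTracker Red and Annexin V Alexa Fluor 680 had been done at seeding. The CellPathfinder machine-learning gating scheme split cells into Hoechst high-intensity objects or normal cells, normal cells into healthy, pyknosed or fragmented nuclei, and pyknosed cells into mitotic or apoptotic. The tubulin, mitochondrial-mass and membrane-permeability phenotypes are per cents of healthy-nucleus cells.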",
  "key": {"[1]": {"details": "12 h, 1 µM, compound concentration 1 uM, replicate 1"}, "[2]": {"details": "12 h, 1 µM, compound concentration 1 uM, replicate 2"}, "[3]": {"details": "12 h, 10 µM, compound concentration 10 uM, replicate 1"}, "[4]": {"details": "12 h, 10 µM, compound concentration 10 uM, replicate 2"}, "[5]": {"details": "24 h, 1 µM, compound concentration 1 uM, replicate 1"}, "[6]": {"details": "24 h, 1 µM, compound concentration 1 uM, replicate 2"}, "[7]": {"details": "24 h, 10 µM, compound concentration 10 uM, replicate 1"}, "[8]": {"details": "24 h, 10 µM, compound concentration 10 uM, replicate 2"}, "[9]": {"details": "48 h, 10 µM, compound concentration 10 uM, replicate 1"}, "[10]": {"details": "48 h, 10 µM, compound concentration 10 uM, replicate 2"}},
  "note": "Values joined by “and” are separate entries in the source; they are usually repeats but may differ in a detail not shown here. Equal values may be shown once.",
  "data": [
    {"smiles": "CNC(=O)c1nn(C)c2c1C(C)(C)Cc1cnc(Nc3ccc(N4CCN(C)CC4)cc3)nc1-2", "note": "[MILCICLIB]", "values": [
      {"measurement": "Population Apoptotic (%)", "setting": "[1]", "result": 74, "unit": "%"},
      {"measurement": "Population Fragmented Nuclei (%)", "setting": "[1]", "result": 26, "unit": "%"},
      {"measurement": "Population Healthy Nuclei (%)", "setting": "[1]", "result": 59, "unit": "%"},
      {"measurement": "Population Hoechst High Intensity Objects (%)", "setting": "[1]", "result": 6, "unit": "%"},
      {"measurement": "Population Membrane Permeable-Phenotype (%)", "setting": "[1]", "result": 15, "unit": "%"},
      {"measurement": "Population Mitochondria Different-Phenotype (%)", "setting": "[1]", "result": 7, "unit": "%"},
      {"measurement": "Population Mitotic Cells (%)", "setting": "[1]", "result": 25, "unit": "%"},
      {"measurement": "Population Normal (%)", "setting": "[1]", "result": 93, "unit": "%"},
      {"measurement": "Population Pyknosed Nuclei (%)", "setting": "[1]", "result": 14, "unit": "%"},
      {"measurement": "Population Tubulin-Different-Phenotype (%)", "setting": "[1]", "result": 30, "unit": "%"},
      {"measurement": "Total Cell Count", "setting": "[1]", "result": 202},
      {"measurement": "Population Apoptotic (%)", "setting": "[2]", "result": 100, "unit": "%"},
      {"measurement": "Population Fragmented Nuclei (%)", "setting": "[2]", "result": 64, "unit": "%"},
      {"measurement": "Population Healthy Nuclei (%)", "setting": "[2]", "result": 34, "unit": "%"},
      {"measurement": "Population Hoechst High Intensity Objects (%)", "setting": "[2]", "result": 34, "unit": "%"},
      {"measurement": "Population Membrane Permeable-Phenotype (%)", "setting": "[2]", "result": 13, "unit": "%"},
      {"measurement": "Population Mitochondria Different-Phenotype (%)", "setting": "[2]", "result": 31, "unit": "%"},
      {"measurement": "Population Mitotic Cells (%)", "setting": "[2]", "result": 0, "unit": "%"},
      {"measurement": "Population Normal (%)", "setting": "[2]", "result": 65, "unit": "%"},
      {"measurement": "Population Pyknosed Nuclei (%)", "setting": "[2]", "result": 1, "unit": "%"},
      {"measurement": "Population Tubulin-Different-Phenotype (%)", "setting": "[2]", "result": 54, "unit": "%"},
      {"measurement": "Total Cell Count", "setting": "[2]", "result": 97},
      {"measurement": "Population Apoptotic (%)", "setting": "[3]", "result": "61% and 65% and 87%"},
      {"measurement": "Population Fragmented Nuclei (%)", "setting": "[3]", "result": "29% and 25% and 26%"},
      {"measurement": "Population Healthy Nuclei (%)", "setting": "[3]", "result": "40% and 48% and 55%"},
      {"measurement": "Population Hoechst High Intensity Objects (%)", "setting": "[3]", "result": "11% and 12% and 13%"},
      {"measurement": "Population Mitochondria Different-Phenotype (%)", "setting": "[3]", "result": "14% and 12% and 10%"},
      {"measurement": "Population Normal (%)", "setting": "[3]", "result": "88% and 87% and 86%"},
      {"measurement": "Population Pyknosed Nuclei (%)", "setting": "[3]", "result": "30% and 25% and 18%"},
      {"measurement": "Population Tubulin-Different-Phenotype (%)", "setting": "[3]", "result": "77% and 74% and 40%"},
      {"measurement": "Population Apoptotic (%)", "setting": "[4]", "result": "66% and 73% and 60%"},
      {"measurement": "Population Healthy Nuclei (%)", "setting": "[4]", "result": "30% and 54% and 62%"},
      {"measurement": "Population Mitotic Cells (%)", "setting": "[4]", "result": "33% and 26% and 40%"},
      {"measurement": "Population Normal (%)", "setting": "[4]", "result": "70% and 90% and 97%"},
      {"measurement": "Total Cell Count", "setting": "[4]", "result": "99 and 122 and 65"},
      {"measurement": "Population Apoptotic (%)", "setting": "[5]", "result": 78, "unit": "%"},
      {"measurement": "Population Fragmented Nuclei (%)", "setting": "[5]", "result": 27, "unit": "%"},
      {"measurement": "Population Healthy Nuclei (%)", "setting": "[5]", "result": 57, "unit": "%"},
      {"measurement": "Population Hoechst High Intensity Objects (%)", "setting": "[5]", "result": 12, "unit": "%"},
      {"measurement": "Population Membrane Permeable-Phenotype (%)", "setting": "[5]", "result": 7, "unit": "%"},
      {"measurement": "Population Mitochondria Different-Phenotype (%)", "setting": "[5]", "result": 13, "unit": "%"},
      {"measurement": "Population Mitotic Cells (%)", "setting": "[5]", "result": 21, "unit": "%"},
      {"measurement": "Population Normal (%)", "setting": "[5]", "result": 87, "unit": "%"},
      {"measurement": "Population Pyknosed Nuclei (%)", "setting": "[5]", "result": 14, "unit": "%"},
      {"measurement": "Population Tubulin-Different-Phenotype (%)", "setting": "[5]", "result": 33, "unit": "%"},
      {"measurement": "Total Cell Count", "setting": "[5]", "result": 224},
      {"measurement": "Population Apoptotic (%)", "setting": "[6]", "result": 50, "unit": "%"},
      {"measurement": "Population Fragmented Nuclei (%)", "setting": "[6]", "result": 60, "unit": "%"},
      {"measurement": "Population Healthy Nuclei (%)", "setting": "[6]", "result": 33, "unit": "%"},
      {"measurement": "Population Hoechst High Intensity Objects (%)", "setting": "[6]", "result": 33, "unit": "%"},
      {"measurement": "Population Membrane Permeable-Phenotype (%)", "setting": "[6]", "result": 10, "unit": "%"},
      {"measurement": "Population Mitochondria Different-Phenotype (%)", "setting": "[6]", "result": 30, "unit": "%"},
      {"measurement": "Population Mitotic Cells (%)", "setting": "[6]", "result": 50, "unit": "%"},
      {"measurement": "Population Normal (%)", "setting": "[6]", "result": 66, "unit": "%"},
      {"measurement": "Population Pyknosed Nuclei (%)", "setting": "[6]", "result": 6, "unit": "%"},
      {"measurement": "Population Tubulin-Different-Phenotype (%)", "setting": "[6]", "result": 40, "unit": "%"},
      {"measurement": "Total Cell Count", "setting": "[6]", "result": 90},
      {"measurement": "Population Apoptotic (%)", "setting": "[7]", "result": "84% and 46% and 60%"},
      {"measurement": "Population Fragmented Nuclei (%)", "setting": "[7]", "result": "37% and 29% and 34%"},
      {"measurement": "Population Healthy Nuclei (%)", "setting": "[7]", "result": "47% and 50%"},
      {"measurement": "Population Hoechst High Intensity Objects (%)", "setting": "[7]", "result": "20% and 12% and 15%"},
      {"measurement": "Population Mitochondria Different-Phenotype (%)", "setting": "[7]", "result": "16% and 28% and 27%"},
      {"measurement": "Population Normal (%)", "setting": "[7]", "result": "79% and 87% and 84%"},
      {"measurement": "Population Pyknosed Nuclei (%)", "setting": "[7]", "result": "15% and 22%"},
      {"measurement": "Population Tubulin-Different-Phenotype (%)", "setting": "[7]", "result": "46% and 80% and 58%"},
      {"measurement": "Population Apoptotic (%)", "setting": "[8]", "result": "50% and 66% and 86%"},
      {"measurement": "Population Healthy Nuclei (%)", "setting": "[8]", "result": "34% and 49% and 61%"},
      {"measurement": "Population Hoechst High Intensity Objects (%)", "setting": "[8]", "result": 18, "unit": "%"},
      {"measurement": "Population Normal (%)", "setting": "[8]", "result": 81, "unit": "%"},
      {"measurement": "Population Tubulin-Different-Phenotype (%)", "setting": "[8]", "result": "35% and 100%"},
      {"measurement": "Total Cell Count", "setting": "[8]", "result": "110 and 78 and 118"},
      {"measurement": "Population Apoptotic (%)", "setting": "[9]", "result": "25% and 33%"},
      {"measurement": "Population Fragmented Nuclei (%)", "setting": "[9]", "result": "45% and 39%"},
      {"measurement": "Population Healthy Nuclei (%)", "setting": "[9]", "result": "42% and 49%"},
      {"measurement": "Population Hoechst High Intensity Objects (%)", "setting": "[9]", "result": "15% and 19%"},
      {"measurement": "Population Membrane Permeable-Phenotype (%)", "setting": "[9]", "result": "22% and 10%"},
      {"measurement": "Population Mitochondria Different-Phenotype (%)", "setting": "[9]", "result": "15% and 22%"},
      {"measurement": "Population Mitotic Cells (%)", "setting": "[9]", "result": "75% and 66%"},
      {"measurement": "Population Normal (%)", "setting": "[9]", "result": "84% and 80%"},
      {"measurement": "Population Pyknosed Nuclei (%)", "setting": "[9]", "result": 11, "unit": "%"},
      {"measurement": "Population Tubulin-Different-Phenotype (%)", "setting": "[9]", "result": "68% and 80%"},
      {"measurement": "Total Cell Count", "setting": "[9]", "result": "124 and 166"},
      {"measurement": "Population Apoptotic (%)", "setting": "[10]", "result": 66, "unit": "%"},
      {"measurement": "Population Fragmented Nuclei (%)", "setting": "[10]", "result": "35% and 36%"},
      {"measurement": "Population Healthy Nuclei (%)", "setting": "[10]", "result": "62% and 60%"},
      {"measurement": "Population Hoechst High Intensity Objects (%)", "setting": "[10]", "result": "18% and 14%"},
      {"measurement": "Population Membrane Permeable-Phenotype (%)", "setting": "[10]", "result": "16% and 11%"},
      {"measurement": "Population Mitochondria Different-Phenotype (%)", "setting": "[10]", "result": "11% and 17%"},
      {"measurement": "Population Mitotic Cells (%)", "setting": "[10]", "result": 33, "unit": "%"},
      {"measurement": "Population Normal (%)", "setting": "[10]", "result": "81% and 85%"},
      {"measurement": "Population Pyknosed Nuclei (%)", "setting": "[10]", "result": 2, "unit": "%"},
      {"measurement": "Population Tubulin-Different-Phenotype (%)", "setting": "[10]", "result": "84% and 96%"},
      {"measurement": "Total Cell Count", "setting": "[10]", "result": "169 and 170"}
    ]}
  ]
}
